This is a sample that favours compounds with a hit; in the whole collection about 3.7% have one here.
KCNK9 block – blocks the human KCNK9 two-pore domain potassium channel; HEK293 KCNK9, FluxOR thallium flux fluorescence; stronger effect = lower value; B-score at 10 µM; actives 1.2% (n = 310,000); AID 488922;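 active means ratio B-score over 3 SD below the library mean, with starting fluorescence within 5 SD of its mean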;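 further: negative B-score means less thallium flux so channel inhibition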
KCNK3 block – human KCNK3 channel inhibition, primary screen. O14649. CHO-KCNK3 thallium flux, FluxOR fluorescence; stronger effect = lower value. B-score at 10 µM. actives 0.84% (n = 340,000);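 active means B-score under library mean minus 4 SD, starting fluorescence ratio at most library mean plus 5 SD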;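 further: more negative B-score means stronger inhibition of thallium flux through KCNK3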
Kir21 block – inhibitors of mouse Kir2.1 inward-rectifier potassium channel | P35561 | HEK293-Kir2.1, FluxOR thallium flux fluorescence; stronger effect = lower value | B-score at 10 µM | actives 0.85% (n = 310,000) | AID 1672;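 active means fluorescence ratio B-score at or below minus 3 SD of library scores, with starting-brightness B-score within 2 SD, cut at about -4.2 in these data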;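 further: channel flux triggered by added potassium and thallium sulfate stimulus; B-score of peak minus minimum fluorescence over baseline after thallium stimulus; more negative B-score means stronger Kir2.1 block with less thallium influx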
hERG protect – shields human hERG channel from block by proarrhythmic agents | activation (rescue from dofetilide block), less the hit threshold, % at 10 µM | Q12809 | CHO-hERG, FluxOR thallium flux, dofetilide IC70 present | actives 0.51% (n = 310,000);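 active means activation above the mean of controls blocked by dofetilide plus 5 SD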;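 further: thallium influx through hERG after potassium depolarization seen as dye fluorescence rise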
KCNQ1 act – potentiators or activators of human KCNQ1 potassium channel | P51787 | actives 0.35% (n = 310,000) | B-score at 10 µM | AID 2648 | CHO-K1 KCNQ1, thallium flux FluxOR fluorescence; stronger effect = higher value;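 active means fluorescence ratio B-score, a plate-corrected score, at least three library SD, with initial intensity B-score within 5 SD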
Target sequence (P51787 whole entry, looked up): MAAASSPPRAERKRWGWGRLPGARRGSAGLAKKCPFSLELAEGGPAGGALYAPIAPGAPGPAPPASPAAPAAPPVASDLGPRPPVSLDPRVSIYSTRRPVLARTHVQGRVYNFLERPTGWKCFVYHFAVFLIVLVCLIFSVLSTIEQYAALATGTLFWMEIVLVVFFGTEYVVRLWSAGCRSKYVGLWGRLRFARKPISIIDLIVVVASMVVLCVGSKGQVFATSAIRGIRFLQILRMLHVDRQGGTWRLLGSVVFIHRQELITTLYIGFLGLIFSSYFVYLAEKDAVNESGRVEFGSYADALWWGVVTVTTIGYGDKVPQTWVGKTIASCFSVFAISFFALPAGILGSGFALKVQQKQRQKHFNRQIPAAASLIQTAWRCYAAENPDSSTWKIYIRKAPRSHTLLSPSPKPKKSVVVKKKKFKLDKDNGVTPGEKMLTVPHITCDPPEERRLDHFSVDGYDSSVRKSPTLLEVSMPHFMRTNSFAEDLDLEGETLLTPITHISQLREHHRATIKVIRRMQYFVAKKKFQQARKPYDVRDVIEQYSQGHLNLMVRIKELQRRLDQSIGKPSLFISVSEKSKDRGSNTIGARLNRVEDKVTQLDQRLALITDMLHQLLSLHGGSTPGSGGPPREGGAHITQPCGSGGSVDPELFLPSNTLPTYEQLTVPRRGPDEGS
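Test system: CHO-K1 cells stably expressing KCNQ1 / Medium: assay buffer / Also added: depolarizing K+/Tl+ stimulus, K2SO4 and Tl2SO4 each 12.5 mM in 5x stock / Incubation: 90 min dye loading and 20 min compound exposure, both at room temperature / Signal: thallium influx via FluxOR fluorescence, kinetic imaging / Evaluation: B score of baseline-normalized fluorescence ratio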
KCNQ1 block – inhibitors of human KCNQ1 potassium channel; AID 2642; B-score at 10 µM; actives 1.3% (n = 310,000); CHO-K1 KCNQ1, FluxOR thallium flux fluorescence; stronger effect = higher value; P51787;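 active means compounds whose thallium flux B-score, printed positive for inhibition, exceeds three library SD while starting fluorescence stays within three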;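 further: channel opened by potassium depolarization with thallium stimulus after 20 min compound exposure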
KCNK9 inh conf – confirmation of human KCNK9 potassium channel inhibitors; HEK293 KCNK9 cells, FluxOR thallium flux fluorescence; actives 43% (n = 4,900); shares compounds with KCNK9 block; AID 492992; inhibition, % at 10 µM;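 active means thallium signal inhibited by more than 5 SD of the compound-free buffer control wells, on both duplicate plates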
Kir21 sel – mouse Kir2.1 off-target activity of KCNK9 modulators. shares compounds with KCNK9 block. Kir2.1 cells, FluxOR thallium flux fluorescence. inhibition, % at 10 µM. actives 4% (n = 4,900). AID 492993;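 active means thallium signal drop more than 5 SD beyond the mean of the no-compound control wells, seen in both duplicate plates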;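 further: signal is fluorescence rise after thallium addition divided by baseline fluorescence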
KCNK9 uninduced – second counter-screen for KCNK9 modulators: effect in non-induced cells | shares compounds with KCNK9 block | AID 492997 | inhibition, % at 10 µM | actives 40% (n = 4,900) | non-induced KCNK9-HEK293, FluxOR thallium flux;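 active means thallium signal drop beyond 5 SD of the untreated control mean, on both duplicate plates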
Large screens that a line does not name were inactive (follow-up assays come after a bar, where shown).

COc1cc(/C=N/O)cc(Br)c1OCc1ccc(Cl)cc1	none
Cc1ccc(C)n1-n1c(C)nc2scc(-c3ccccc3)c2c1=O	none
CCOC(=O)C1=C(C)NC(C)=C(C(=O)OCC)C1/C=C/c1ccccc1	none
CC(C)Cc1cc(CNC(=O)C2CCC(=O)N(CCc3cccc(F)c3)C2)on1 (centres undefined)	none
N#C/C(=C/c1ccc(N2CCOCC2)o1)c1nc2ccccc2[nH]1	none (no result: KCNK9 block, Kir21 block, hERG protect, KCNQ1 act, KCNQ1 block)
CC(OC(=O)c1cccc(S(=O)(=O)N2CCCC2)c1)C(=O)NC1CCCCC1C (centres undefined)	none
O=C(Nc1nc2c(F)cccc2s1)c1ccco1	none
CC(C)C[C@H]1CN=C(Nc2ccccc2)N1CCCC1CCCCC1	none
CCc1ccccc1OCC(=O)NCC1COc2ccccc2O1 (centres undefined)	none (no result: KCNK9 block, Kir21 block, hERG protect, KCNQ1 act, KCNQ1 block)
CC1Cc2ccccc2N1C(=O)CO/N=C/c1ccc(OC(F)F)cc1 (centres undefined)	none | KCNK9 inh conf inactive | Kir21 sel inactive | KCNK9 uninduced inactive
COc1ccc(C2NC(=O)CCC2[N+](=O)[O-])cc1OC (centres undefined)	KCNK9 block -15 | KCNK9 inh conf inactive | Kir21 sel inactive | KCNK9 uninduced inactive
COc1ccc(S(=O)(=O)NCC(c2ccc3c(c2)OCO3)N2CCN(c3ccccc3)CC2)cc1 (centres undefined)	none
Clc1ccc(-c2csc3ncnc(N4CCc5ccccc5C4)c23)cc1	KCNK9 block -10.5 | KCNK9 inh conf 45.0% | Kir21 sel inactive | KCNK9 uninduced 40.5%
Cc1c2cnccc2c(C)c2c1oc1ccccc12	none (no result: KCNK9 block, Kir21 block, hERG protect, KCNQ1 act, KCNQ1 block)
CCc1ccc([C@@H]2CC=C(C(=O)O)[C@H](c3ccc(C(C)(C)C)cc3)N2S(=O)(=O)c2ccc(C)cc2)cc1	none (no result: KCNK9 block, Kir21 block, hERG protect, KCNQ1 act, KCNQ1 block)
CCCc1ccc(Oc2c(-c3ccc(O)c(C)c3O)n[nH]c2C)cc1	none
O=C(COc1ccc(F)cc1)NNC(=O)Cn1ccc(C(F)(F)F)n1	none (no result: KCNK9 block, Kir21 block, hERG protect, KCNQ1 act, KCNQ1 block)
COc1ccc(NC(=O)c2oc3ccccc3c2NC(=O)c2ccco2)cc1	KCNK9 block -9.1 | KCNK9 inh conf inactive | Kir21 sel inactive | KCNK9 uninduced inactive
COc1cc(/C=N/NC(=O)c2ccc(F)cc2)ccc1OC(=O)c1ccco1	none
CC(NC(=O)CSCc1ccccc1Br)c1ccccc1 (centres undefined)	none | KCNK9 inh conf inactive | Kir21 sel inactive | KCNK9 uninduced inactive
COc1cccc(/C=N/Nc2ccc(S(=O)(=O)O)cc2)c1O	none
CCCCn1nnnc1SCC(=O)c1cc(Cl)ccc1OC	none
COc1ccccc1N(C)S(=O)(=O)c1ccc(C(=O)Nc2cc(F)ccc2C)cc1	none (no result: KCNK9 block, Kir21 block, hERG protect, KCNQ1 act, KCNQ1 block)
COC(=O)CNC(=O)C1CC(=O)N(CCc2ccc(F)cc2)C1 (centres undefined)	none
CCc1ccccc1NC(=S)N=Nc1c(O)n(C)c2ccc(S(=O)(=O)N3CCOCC3)cc12	none
CC(C)C(c1nnnn1Cc1ccccc1)N(Cc1ccco1)Cc1cccs1 (centres undefined)	none
Nc1ccc2c3c(cccc13)C(=O)N(c1ccccc1)C2=O	none
CN1c2ccccc2-c2nc3ccccc3n2C1c1cccs1 (centres undefined)	KCNK9 block -8.6 | KCNK9 inh conf 38% | Kir21 sel inactive | KCNK9 uninduced 42%
CCCc1cc(C(=O)N2CCN(c3ccc(C(F)(F)F)cn3)CC2)sc1C	none
O=C(O)c1ccccc1S(=O)(=O)CC(=O)N1CCCCC1	none
CC(NC(=O)c1cc(COc2ccccc2)on1)c1nccs1 (centres undefined)	none
CCC(C)C(N)C1=NC(C(=O)N[C@@H](CC(C)C)C(=O)N[C@H](CCC(=O)[O-])C(=O)N[C@H](C(=O)N[C@H]2CCCCNC(=O)[C@H](CC(N)=O)NC(=O)[C@@H](CC(=O)[O-])NC(=O)[C@H](Cc3cnc[nH]3)NC(=O)[C@@H](Cc3ccccc3)NC(=O)[C@H]([C@@H](C)CC)NC(=O)[C@@H](CCCN)NC2=O)[C@@H](C)CC)CS1.[Zn+2] (some centres undefined)	none (no result: KCNK9 block, Kir21 block, hERG protect, KCNQ1 act, KCNQ1 block)
C=CCN1C(=O)c2ccc(C(=O)OCC(=O)N(CC)c3c(N)n(Cc4ccccc4)c(=O)[nH]c3=O)cc2C1=O	none (no result: KCNK9 block, Kir21 block, hERG protect, KCNQ1 act, KCNQ1 block)
COc1ccc(/C=C(\NC(=O)c2ccco2)C(=O)NCc2ccco2)cc1	none
CC(=O)C1=NN(c2ccccc2)C(c2ccc3c(c2)OCO3)N1c1ccc(N2CCOCC2)cc1 (centres undefined)	none
O=C(Nc1ccc(NC(=O)c2cccc([N+](=O)[O-])c2)cc1)c1cccc([N+](=O)[O-])c1	none
CC(C)OC(=O)C(C)(C)Oc1ccc(C(=O)c2ccc(Cl)cc2)cc1	none
O=[n+]1c2c(n([O-])c3cc(F)c(N4CCCC4)cc31)CCC2	none
COc1cccc(OC)c1C(=O)Nc1ccc2c(c1)CCCN2S(=O)(=O)c1ccc(C)cc1	none
COc1ccc(CCNC(=O)CN2C(=O)COc3ccc(S(=O)(=O)N4CCCC4)cc32)c(OC)c1	none
CC(C)Oc1cccc(C(=O)C2CCCN(C(=O)c3noc4c3CCCC4)C2)c1 (centres undefined)	none | KCNK9 inh conf inactive | Kir21 sel inactive | KCNK9 uninduced inactive
CN1/C(=C/C=N/n2cnnc2)C(C)(C)c2ccccc21	none
COc1ccc(C/C(=N\O)c2ccc(OC)cc2)cc1	none | KCNK9 inh conf inactive | Kir21 sel inactive | KCNK9 uninduced inactive
CC1CCN(CC(=O)N2CCCc3c2c(=O)oc2ccc(OCc4ccccc4)cc32)CC1	none
Cc1cc(O)ccc1C1(c2ccc(O)cc2C)OC(=O)c2ccccc21	KCNK9 block -13 | KCNK9 inh conf 44% | Kir21 sel inactive | KCNK9 uninduced inactive
CCC(CO)Oc1cc(NC(=O)c2ccc(C)cc2)c2ncn(C(C)C)c2c1 (centres undefined)	none (no result: KCNK9 block, Kir21 block, hERG protect, KCNQ1 act, KCNQ1 block)
C/C(=N/Nc1nc(C)c(C)s1)c1cccc([N+](=O)[O-])c1	none
O=C(COc1ccc(Cl)cc1)NCc1nnc(SCC(=O)N2CCCCCC2)o1	none
COc1ccc(OCCSc2nnc(C)n2-c2ccccc2)cc1	none | KCNK9 inh conf inactive | Kir21 sel inactive | KCNK9 uninduced inactive
CCOC(=O)C1=C(C)OC(N)=C(C#N)C1c1cc(Cl)c(OCC(N)=O)c(OC)c1 (centres undefined)	none
